In general, IC50 refers to the concentration needed to halve the response being measured. Low values mean greater potency, high ones weaker potency.

The subject of data set [1] is Mycolicibacterium smegmatis. In words: Antibiofilm activity against Mycobacterium smegmatis str. MC2 155 ATCC 700084 after 48 hrs by crystal violet staining based […] assay. Type of data set: functional, organism-based. Particulars: MC2 155 ATCC 700084, 48 h. Summed up: (§1)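 IC50 is the concentration giving 50% inhibition of biofilm formation relative to an untreated control.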

Data set [2] deals with Mycolicibacterium smegmatis. In words: Toxicity against Mycobacterium smegmatis str. MC2 155 ATCC 700084 at 60 uM assessed as planktonic growth inhibition incubated for 4 to 48 hrs followed by replating on 7H10 plates and measured after 48 hrs by time kill curve assay. Particulars: in vivo. The format is organism-based. Summed up: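 Planktonic growth curves of bacteria grown with compound at 60 μM were compared with curves from untreated cultures.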

Data set [3] in a line: Hemolytic activity in sheep RBC at 500 uM incubated for 1 hr under shaking condition by UV-spectrophotometry relative to 1% Triton-X. Particulars: sheep red blood cells (erythrocytes), read-out: Activity. The format is ADME, cell-based, Ovis aries, Erythrocyte. In outline: (§2)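 Red blood cells were exposed to compound, and hemolysis was expressed as percent lysis relative to 1% Triton-X. The assay served as an antibiotic toxicity screen, and 500 μM was the highest concentration tested.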

The nature of data set [4]: Hemolytic activity in sheep RBC at 200 uM incubated for 1 hr under shaking condition by UV-spectrophotometry relative to 1% Triton-X. Type of data set: ADME, cell-based, Ovis aries, Erythrocyte. Particulars: sheep red blood cells (erythrocytes), read-out: Activity. Summed up: as §2
Data set [5] is described as follows: Hemolytic index, ratio of compound concentration causing hemolysis in sheep RBC to IC50 for antibiofilm activity against Mycobacterium smegmatis str. MC2 155 ATCC 700084. Summed up:
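Red blood cells were exposed to compound at up to 500 μM, including 200 μM. Lysis was quantified relative to 1% Triton-X. The index was calculated as the hemolysis-causing concentration divided by the biofilm-inhibition IC50.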

The subject of data set [6] is Mycolicibacterium smegmatis. In words: Antibiofilm activity against Mycobacterium smegmatis str. MC2 155 ATCC 700084 after 48 hrs by crystal violet staining based spectrophotometric assay. Particulars: MC2 155 ATCC 700084, 48 h. Type of data set: functional, organism-based. Summed up:
as §1

`Cl.Nc1ncc2cc(NC(=O)c3ccc(Cl)cc3)ccc2n1` displayed a half-inhibitory concentration (IC50) in data set [1] of 15 µM. For the same compound, the Activity entry in data set [2] is given as “Non-Toxic”. Besides, the hemolysis at 1 h, 500 µM in data set [3] is 24%. Also, the hemolysis at 1 h, 200 µM in data set [4] was 4%. The HI in data set [5] was > 33. In the case of `CCCCCCS(=O)(=O)Nc1ccc2nc(N)ncc2c1`, the IC50 in data set [1] was > 100 µM. In data set [1], `CCc1ccc(C(=O)Nc2ccc3nc(N)ncc3c2)cc1` gave an IC50 of 18 µM. Same read-out and setting: as for `CCCCC(=O)Nc1ccc2nc(N)ncc2c1`, the figure is 26 µM.

For the compound `CCS(=O)(=O)Nc1ccc2nc(N)ncc2c1`, in data set [1], the IC50 was determined as 34 µM. For `CCCCCCC(CCCCCC)NC(=O)CCCc1c[nH]c(N)n1`, in data set [6], half-maximal inhibition (IC50) was put at 5.3 µM. That is a single-digit micromolar value.

Regarding `Nc1ncc2cc(NC(=O)c3ccc(F)cc3)ccc2n1`, in data set [1], the 50% inhibitory concentration (IC50) was > 200 µM. In data set [1], `CCC(=O)Nc1ccc2nc(N)ncc2c1` came in with an IC50 of 42 µM.

Take `CCCc1ccc(C(=O)Nc2ccc3nc(N)ncc3c2)cc1.Cl`: half-maximal inhibition in data set [1] (IC50) required 16 µM. Further, in data set [2], the Activity entry is “Non-Toxic”. Moreover, the hemolysis at 1 h, 500 µM in data set [3] came to 25%. The hemolysis at 1 h, 200 µM in data set [4] was 14%. Besides, the HI in data set [5] is > 33.

In data set [1], `CCCCCCc1ccc(C(=O)Nc2ccc3nc(N)ncc3c2)cc1` returned a 50% inhibitory concentration (IC50) of 65 µM. Regarding `Nc1ncc2cc(NC(=O)c3cc(F)cc(F)c3)ccc2n1`, the IC50 in data set [1] turned out to be 46 µM. As to `CCCC(=O)Nc1ccc2nc(N)ncc2c1`, the midpoint of inhibition in data set [1], the IC50, lay at 37 µM. Still for that read-out and setting: the result for `Cc1ccc(C(=O)Nc2ccc3nc(N)ncc3c2)cc1` reads 19 µM. Take `Nc1ncc2cc(NC(=O)c3ccc(Br)cc3)ccc2n1`: the IC50 in data set [1] was 44 µM. As to `Nc1ncc2cc(NC(=O)CCl)ccc2n1`, the IC50 in data set [1] stood at 43 µM. For the compound `CS(=O)(=O)Nc1ccc2nc(N)ncc2c1`, the concentration for half-maximal inhibition (IC50) in data set [1] was > 100 µM.

With `CCCCCCCc1ccc(C(=O)Nc2ccc3nc(N)ncc3c2)cc1`, in data set [1], the IC50 was > 100 µM. The hemolysis at 1 h, 500 µM in data set [3] amounted to 57%. Also, the hemolysis at 1 h, 200 µM in data set [4] stood at 31%. In data set [1], `CCCCS(=O)(=O)Nc1ccc2nc(N)ncc2c1` gave a half-maximal inhibitory concentration (IC50) of 60 µM. The same measure, in the same setting: as for `Nc1ncc2cc(NC(=O)c3cc(Cl)cc(Cl)c3)ccc2n1`, the figure is 42 µM; as for `CC(=O)Nc1ccc2nc(N)ncc2c1`, 54 µM. The same measure, in the same setting: the result for `CCCS(=O)(=O)Nc1ccc2nc(N)ncc2c1` reads 36 µM. On the same count and under the same terms, as for `Nc1ncc2cc(NC(=O)C(Cl)(Cl)Cl)ccc2n1`, the figure is 50 µM; as for `CCCCCC(=O)Nc1ccc2nc(N)ncc2c1`, 23 µM; as for `Nc1ncc2cc(NC(=O)c3ccccc3)ccc2n1`, 34 µM. The compound `CCCCCc1ccc(C(=O)Nc2ccc3nc(N)ncc3c2)cc1` had an IC50 in data set [1] of 39 µM. Same read-out and setting: the result for `CCCCc1ccc(C(=O)Nc2ccc3nc(N)ncc3c2)cc1` reads 39 µM; that for `Nc1ncc2cc(NS(=O)(=O)c3cccs3)ccc2n1`, > 100 µM; that for `CCCCCCC(=O)Nc1ccc2nc(N)ncc2c1`, 49 µM.

For the compound `CCCCCCCCC(=O)Nc1ccc2nc(N)ncc2c1`, in data set [1], the IC50 is > 100 µM. For the compound `CCCCCCCC(=O)Nc1ccc2nc(N)ncc2c1`, in data set [1], the IC50 is > 100 µM. Still for that read-out and setting: as for `Nc1ncc2cc(NC(=O)c3ccc(I)cc3)ccc2n1`, the figure is > 200 µM.

The values above are taken from ChEMBL document CHEMBL4373648, “Anti-biofilm activity of quinazoline derivatives against Mycobacterium smegmatis” (Medchemcomm, 2019).
